Assay results as given in ChEMBL document CHEMBL1154421, “In vitro suppression of K65R reverse transcriptase-mediated tenofovir- and adefovir-5'-diphosphate resistance conferred by the boranophosphonate derivatives” (Antimicrob Agents Chemother, 2007).
pIC50, pKd: −log10 of the molar value.

Key:
[1] = target: T1, Human immunodeficiency virus type 1 reverse transcriptase (Human immunodeficiency virus 1, UniProt Q72547, K65R); assay: Binding affinity to HIV1 recombinant reverse transcriptase p66/p51 K65R mutant expressed in Escherichia coli assessed as incorporation of drug to DNA by gel electrophoresis
Method in brief: (§1)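 Pre-steady-state single-nucleotide incorporation, rapid quench over 10 ms to 30 s. Primer is a 5'-32P-labelled 21-mer annealed to a 31-mer DNA template. Products resolved on 14% acrylamide/8 M urea gels and phosphorimaged. kpol and Kd fitted to a hyperbola.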

[2] = tested on: Human immunodeficiency virus type 1 reverse transcriptase (Human immunodeficiency virus 1), Q72547 [K65R]; assay: Binding affinity to HIV1 recombinant reverse transcriptase p66/p51 K65R mutant expressed in Escherichia coli assessed as ratio of catalytic rate constant to Kd for incorporation of drug to DNA by gel electrophoresis; method in brief: as §1
[3] = target: Human immunodeficiency virus type 1 reverse transcriptase (Human immunodeficiency virus 1) (UniProt Q72547); assay: Binding affinity to wild type reverse transcriptase assessed as ratio of catalytic rate constant to Kd for incorporation of drug to DNA by gel electrophoresis; method in brief: as §1
[4] = target: T2, Human immunodeficiency virus type 1 reverse transcriptase (Human immunodeficiency virus 1, UniProt Q72547); assay: Binding affinity to HIV1 wild type reverse transcriptase p66/p51 expressed in Escherichia coli assessed as incorporation of drug to DNA by gel electrophoresis; method in brief: as §1
[5] = target: Human immunodeficiency virus type 1 reverse transcriptase (Human immunodeficiency virus 1) (UniProt Q72547); assay: Inhibition of HIV1 wild type reverse transcriptase p66/p51 DNA polymerase activity assessed as formation of terminated DNA products; parameters: concentration or dose not given beside the values; details: concentration not given here
[6] = tested on: Human immunodeficiency virus type 1 reverse transcriptase (Human immunodeficiency virus 1), Q72547 [K65R]; assay: Binding affinity to HIV1 recombinant reverse transcriptase p66/p51 K65R mutant assessed as ratio of catalytic rate constant to Kd for dATP to drug by gel electrophoresis; method in brief: as §1
[7] = target: T2, Human immunodeficiency virus type 1 reverse transcriptase; assay: Inhibition of HIV1 wild type reverse transcriptase p66/p51 expressed in Escherichia coli using calf thymus DNA substrate
Method in brief: (§2)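 Recombinant p66/p51 RT, coexpressed with HIV-1 protease in E. coli, affinity-purified and active-site titrated. Reactions used 10 nM RT, 250 µg/ml activated calf thymus DNA and 5 µM each dNTP with [3H]dATP (100 µCi/mmol), run for 15 min across increasing inhibitor. Samples spotted in duplicate on DE81 discs, washed in 0.3 M ammonium formate pH 8.0 and ethanol, then scintillation counted. IC50 averaged from at least three independent experiments.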

[8] = target: T1, Human immunodeficiency virus type 1 reverse transcriptase; assay: Inhibition of HIV1 reverse transcriptase p66/p51 K65R mutant expressed in Escherichia coli using calf thymus DNA substrate; method in brief: as §2
[9] = tested on: Human immunodeficiency virus 1; assay: Inhibition of HIV1 […] reverse transcriptase p66/p51 R72A mutant DNA polymerase activity assessed as formation of terminated DNA products; details: concentration not given here
Method in brief: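 Polymerization rate gel assay with WT or R72A RT (50 nM) and 25 nM 5'-labelled oligo(dA)21 annealed to poly(rU)31, in RT buffer at 37°C. Extension followed over the first seconds with dATP or analogues. Products separated by denaturing gel electrophoresis and autoradiographed.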

[10] = tested on: Human immunodeficiency virus 1; assay: Ratio of IC50 for HIV1 reverse transcriptase p66/p51 K65R mutant to IC50 for HIV1 wild type reverse transcriptase; method in brief: as §2
[11] = target: Human immunodeficiency virus type 1 reverse transcriptase (Human immunodeficiency virus 1) (UniProt Q72547); assay: Binding affinity to HIV1 wild type reverse transcriptase p66/p51 assessed as ratio of catalytic rate constant to Kd for dATP to drug by gel electrophoresis; method in brief: as §1

| SMILES | pKd [1] | Ratio [2] | Ratio [3] | pKd [4] | inhibition [5] [%] | Ratio [6] | pIC50 [7] | pIC50 [8] | inhibition [9] [%] | Ratio IC50 [10] | Ratio [11] |
| --- | --- | --- | --- | --- | --- | --- | --- | --- | --- | --- | --- |
| Nc1ncnc2c1ncn2[C@H]1C[C@H](O)[C@@H](COP(=O)(O)OP(=O)(O)OP(=O)(O)O)O1 | 5.16 | 1.7 | 6.7 | 5.12 | 75 | – | – | – | – | – | – |
| BP(=O)(COCCn1cnc2c(N)ncnc21)OP(=O)(O)OP(=O)(O)O (centres undefined) | 5.15 | 0.2 | 0.3 | 5.19 | 69 | 8.8 | 4.77 | 4.92 | 53 | 0.7 | 21.7 |
| BP(=O)(CO[C@H](C)Cn1cnc2c(N)ncnc21)OP(=O)(O)OP(=O)(O)O (some centres undefined) | 4.46 | 0.17 | 0.7 | 4.48 | 74 | 10 | 4.84 | 4.74 | 45 | 1.2 | 9.6 |
| C[C@H](Cn1cnc2c(N)ncnc21)OCP(=O)(O)OP(=O)(O)OP(=O)(O)O | 4.74 | 0.02 | 0.3 | 4.64 | 74 | 97.8 | 4.66 | 3.77 | 0.2 | 8 | 21.9 |
| Nc1ncnc2c1ncn2CCOCP(=O)(O)OP(=O)(O)OP(=O)(O)O [ADEFOVIR DIPHOSPHATE] | 5.11 | 0.1 | 0.9 | 5.10 | 72 | 17.9 | 5.08 | 4.28 | 1.6 | 6 | 7.7 |
